Measured values reported in ChEMBL document CHEMBL1130351, “Nonclassical 2,4-diamino-5-aryl-6-ethylpyrimidine antifolates: activity as inhibitors of dihydrofolate reductase from Pneumocystis carinii and Toxoplasma gondii and as antitumor agents” (J Med Chem, 1997).

Key:
Mus musculus [1] = assay: Antitumor activity expressed as a ratio of tumor volumes of test (T) animals compared to control (C) animals(100) at a dose of 12.5 mg/kg/day; assay type: functional
How it was run: (§1)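 BDF1 female mice in groups of 5 received 10^6 M5076 cells im into the left leg on day 0. Drug was dissolved in 10-20% DMSO in arachis oil and given ip daily on days 1-17; controls got vehicle only. Tumor volumes were measured on days 12, 16, 20 and 24. T/C = test/control tumor volume ×100.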

Mus musculus [2] = assay: Number of M5076 reticulum cell sarcoma bearing mice survived among the tested (5) on day 24 after treating with compound dose of 12.5 mg/Kg/day; assay type: functional; how it was run: as §1
[3] = molecular target: T1, Bifunctional dihydrofolate reductase-thymidylate synthase (Toxoplasma gondii, UniProt Q07422); assay: Inhibitory activity against Dihydrofolate reductase from Toxoplasma gondii was evaluated using 90 uM dihydrofolic acid as substrate
T1 sequence (Q07422 whole entry): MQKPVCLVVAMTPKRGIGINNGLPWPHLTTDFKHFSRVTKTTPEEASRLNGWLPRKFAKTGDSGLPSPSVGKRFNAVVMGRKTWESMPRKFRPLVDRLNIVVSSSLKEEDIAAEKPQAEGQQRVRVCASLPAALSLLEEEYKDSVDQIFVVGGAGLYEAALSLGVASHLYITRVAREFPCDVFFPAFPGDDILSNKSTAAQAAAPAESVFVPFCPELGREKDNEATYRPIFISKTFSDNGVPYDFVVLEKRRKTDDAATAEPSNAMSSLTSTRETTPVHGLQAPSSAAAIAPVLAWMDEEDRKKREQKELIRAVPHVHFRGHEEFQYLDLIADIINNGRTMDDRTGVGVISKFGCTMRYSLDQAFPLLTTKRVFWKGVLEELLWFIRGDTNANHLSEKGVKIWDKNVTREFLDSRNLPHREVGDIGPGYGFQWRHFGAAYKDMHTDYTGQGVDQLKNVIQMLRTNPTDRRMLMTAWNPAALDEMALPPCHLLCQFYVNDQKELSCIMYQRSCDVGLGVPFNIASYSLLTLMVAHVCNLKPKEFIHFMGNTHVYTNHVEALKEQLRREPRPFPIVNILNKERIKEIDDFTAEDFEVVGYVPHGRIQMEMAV

Mus musculus [4] = assay: Number of M5076 reticulum cell sarcoma bearing mice survived among the tested (5) on day 24 after treating with compound dose of 25 mg/Kg/day; assay type: functional; how it was run: as §1
Mus musculus [5] = assay: Antitumor activity expressed as a ratio of tumor volumes of test (T) animals compared to control (C) animals(100) at a dose of 25 mg/kg/day; assay type: functional; how it was run: as §1
Mus musculus [6] = assay: Number of M5076 reticulum cell sarcoma bearing mice survived among the tested (5) on day 24 after treating with compound dose of 3.125 mg/Kg/day; assay type: functional; how it was run: as §1
Mus musculus [7] = assay: Antitumor activity expressed as a ratio of tumor volumes of test (T) animals compared to control (C) animals(100) at a dose of 3.125 mg/kg/day; assay type: functional; how it was run: as §1

Row | SMILES | IC50 [3] [nM] | also measured
1 | CCc1nc(N)nc(N)c1-c1ccc(N(C)Cc2ccc(C(=O)NC)cc2)c([N+](=O)[O-])c1 | 7.4 | T/C (Mus musculus [1]): 15%; Survivors (Mus musculus [2]): 5
2 | CCOC(=O)CCC(NC(=O)c1ccc(CNc2ccc(-c3c(N)nc(N)nc3CC)cc2[N+](=O)[O-])cc1)C(=O)OCC (stereo not drawn) | 7.1 | 
3 | CCc1nc(N)nc(N)c1-c1ccc(N(C)Cc2ccc(C(=O)O)cc2)c([N+](=O)[O-])c1 | 3.1 | T/C (Mus musculus [1]): 100%; Survivors (Mus musculus [2]): 5
4 | CCc1nc(N)nc(N)c1-c1ccc(NCc2ccc(C(=O)N(C)C)cc2)c([N+](=O)[O-])c1 | 7.9 | 
5 | CCc1nc(N)nc(N)c1-c1ccc(NCc2ccc(S(N)(=O)=O)cc2)c([N+](=O)[O-])c1 | 5.8 | 
6 | CCc1nc(N)nc(N)c1-c1ccc(NCc2ccc(C(=O)NC(CCC(=O)O)C(=O)O)cc2)c([N+](=O)[O-])c1 (stereo not drawn) | 6.2 | 
7 | CCc1nc(N)nc(N)c1-c1ccc(NCc2ccc(C(=O)N3CCCCC3)cc2)c([N+](=O)[O-])c1 | 140 | 
8 | CCc1nc(N)nc(N)c1-c1ccc(N(C)Cc2ccc(C3=NC(C)(C)CO3)cc2)c([N+](=O)[O-])c1 | 14 | 
9 | CCc1nc(N)nc(N)c1-c1ccc(NCc2ccc(C(=O)O)cc2)c([N+](=O)[O-])c1 | 1.8 | 
10 | CCc1nc(N)nc(N)c1-c1ccc(NCc2ccc(C(=O)NC)cc2)c([N+](=O)[O-])c1 | 4.3 | 
11 | CCc1nc(N)nc(N)c1-c1ccc(NCc2ccc(C3OCCO3)cc2)c([N+](=O)[O-])c1 | 15 | 
12 | CCc1nc(N)nc(N)c1-c1ccc(NCc2ccc(C(N)=O)cc2)c([N+](=O)[O-])c1 | 3.7 | 
13 | CCc1nc(N)nc(N)c1-c1ccc(N(C)Cc2ccccc2)c([N+](=O)[O-])c1 |  | Survivors (Mus musculus [4]): 5; T/C (Mus musculus [5]): 37%
14 | CCc1nc(N)nc(N)c1-c1ccc(NCc2ccccc2)c([N+](=O)[O-])c1 | 19 | 
15 | CN(Cc1cnc2nc(N)nc(N)c2n1)c1ccc(C(=O)N[C@@H](CCC(=O)O)C(=O)O)cc1 [METHOTREXATE] |  | Survivors (Mus musculus [6]): 5; T/C (Mus musculus [7]): 92%
16 | Cc1nc(N)nc(N)c1-c1ccc(Cl)c(Cl)c1 [METOPRINE] |  | Survivors (Mus musculus [6]): 1; T/C (Mus musculus [7]): <8%
